Data set [1] addresses T1, Serine/threonine-protein kinase pim-1 (Homo sapiens, UniProt P11309). Kind of data set: Inhibition of PIM1 (unknown origin) using 5-FAM-RSRHSSYPAGT-CONH2 as substrate after 2 hrs by electrophoretic mobility shift assay.
Data set [2] concerns the target T2, Serine/threonine-protein kinase pim-2 (Homo sapiens, UniProt Q9P1W9). Kind of data set: Inhibition of full length recombinant human N-terminal GST-tagged PIM2 (1 to 311 residues) expressed in baculovirus infected sf21 cells using S6K2 peptide as substrate by electrophoretic mobility shift assay.
Data set [3] has as its target Rho-associated protein kinase 1 (Homo sapiens) (UniProt Q13464). Kind of data set: Inhibition of recombinant human N-terminal GST-tagged ROCK1 catalytic domain (1 to 477 residues) expressed in baculovirus infected sf21 cells at 200 nM using LIMKtide as substrate by electrophoretic mobility shift assay relative to control. The gist of the method: (§1)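 Single-point screen of a 52-kinase panel with compound at 200 nM, read as % inhibition of each kinase; run by a contract lab (Carna Biosciences).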

Data set [4] has as its target T2, Serine/threonine-protein kinase pim-2. Kind of data set: Inhibition of full length recombinant human N-terminal GST-tagged PIM2 (1 to 311 residues) expressed in baculovirus infected sf21 cells at 200 nM using S6K2 peptide as substrate by electrophoretic mobility shift assay relative to control. The method in brief:
as §1
(A gel shift assay detects complexes by their altered migration in electrophoresis.)

The target of data set [5] is T3, Serine/threonine-protein kinase D2 (Homo sapiens) (UniProt Q9BZL6).
T3 sequence (whole entry): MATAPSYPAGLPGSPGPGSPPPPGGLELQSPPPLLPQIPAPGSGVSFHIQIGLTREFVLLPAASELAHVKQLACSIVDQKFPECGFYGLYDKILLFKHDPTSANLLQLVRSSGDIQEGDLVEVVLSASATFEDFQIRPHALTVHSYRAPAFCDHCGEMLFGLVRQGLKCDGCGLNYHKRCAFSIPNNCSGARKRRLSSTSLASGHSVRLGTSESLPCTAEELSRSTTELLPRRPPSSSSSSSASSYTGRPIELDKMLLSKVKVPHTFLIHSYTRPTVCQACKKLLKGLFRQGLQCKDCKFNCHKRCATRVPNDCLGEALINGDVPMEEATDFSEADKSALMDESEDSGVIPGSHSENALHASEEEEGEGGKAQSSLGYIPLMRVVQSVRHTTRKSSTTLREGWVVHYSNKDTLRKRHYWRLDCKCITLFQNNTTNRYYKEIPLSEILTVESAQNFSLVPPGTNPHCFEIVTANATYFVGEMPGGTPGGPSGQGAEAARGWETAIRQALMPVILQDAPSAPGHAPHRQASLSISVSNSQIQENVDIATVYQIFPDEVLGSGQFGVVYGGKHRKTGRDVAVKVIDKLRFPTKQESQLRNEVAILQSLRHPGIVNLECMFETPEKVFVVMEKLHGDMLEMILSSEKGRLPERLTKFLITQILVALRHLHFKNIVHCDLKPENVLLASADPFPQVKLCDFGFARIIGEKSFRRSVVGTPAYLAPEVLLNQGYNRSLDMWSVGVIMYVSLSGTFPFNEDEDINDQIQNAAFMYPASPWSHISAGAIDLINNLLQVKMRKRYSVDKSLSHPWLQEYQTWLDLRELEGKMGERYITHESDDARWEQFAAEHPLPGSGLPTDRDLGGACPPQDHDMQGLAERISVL
The data set is described as follows: Inhibition of full length recombinant human N-terminal GST-tagged PKD2 (1 to 878 end residues) expressed in baculovirus infected sf21 cells at 200 nM using GS peptide as substrate by electrophoretic mobility shift assay relative to control. The method in brief:
as §1

Data set [6] concerns the target Death-associated protein kinase 1 (Homo sapiens) (UniProt P53355). Kind of data set: Inhibition of recombinant human N-terminal GST-tagged DAPK1 catalytic domain (1 to 289 residues) expressed in baculovirus infected sf21 cells at 200 nM using DAPK1tide as substrate by electrophoretic mobility shift assay relative to control. The method in brief:
as §1

The target of data set [7] is Protein kinase C alpha type (Homo sapiens) (UniProt P17252). The data set is described as follows: Inhibition of full length recombinant human N-terminal GST-tagged PKCalpha (1 to 672 residues) expressed in baculovirus infected sf21 cells at 200 nM using PKC peptide as substrate by electrophoretic mobility shift assay relative to control. The gist of the method: as §1

The subject of data set [8] is WI-38. The data set is described as follows: Growth inhibition of human WI38 cells after 48 hrs by CCK8 assay. Type of data set: cell-based. The following applies: WI-38, 48 h. The method in brief: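 Cells incubated with compound for 48 h for growth inhibition.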
On the technique in general: Tetrazolium assays rely on reduction of a dye to a coloured formazan, in cell work by metabolically active cells.

A short description of data set [9]: Growth inhibition of human MOLM16 cells after 72 hrs by CCK8 assay. The note with it: MOLM16, 72 h. The format is functional, cell-based.
For data set [10], the target named is T1, Serine/threonine-protein kinase pim-1. The data set is described as follows: Inhibition of full length recombinant human N-terminal His-tagged PIM1 (1 to 313 end residues) expressed in baculovirus infected sf21 cells using S6K2 peptide as substrate by electrophoretic mobility shift assay.
Data set [11] has as its target Platelet-derived growth factor receptor alpha (Homo sapiens) (UniProt P16234). The data set is described as follows: Inhibition of recombinant human N-terminal GST-tagged PDGFRalpha cytoplasmic domain (550 to 1089 end residues) expressed in baculovirus infected sf21 cells at 200 nM using CSKtide as substrate by electrophoretic mobility shift assay relative to control. The method in brief: as §1

The target of data set [12] is T4, Serine/threonine-protein kinase pim-3 (Homo sapiens, UniProt Q86V86). The data set is described as follows: Inhibition of full length recombinant human N-terminal GST-tagged PIM3 (1 to 326 end residues) expressed in baculovirus infected sf21 cells using S6K2 peptide as substrate by electrophoretic mobility shift assay.
Data set [13] in a line: Aqueous solubility of the compound in pH 7.4 PBS by HPLC-UV method. Type of data set: physicochemical. The method in brief:
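Tested in PBS pH 7.4 with a final DMSO concentration of 2%; performed by a contract lab (Cerep).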

The target in data set [14] is hERG (KCNH2) (Homo sapiens, UniProt Q12809). The data set is described as follows: Inhibition of human ERG expressed in CHO cells at 10 uM by patch clamp method relative to control. The following applies: CHO cells expressing human ERG. The format is cell-based. The method in brief: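 hERG block measured by patch clamp with compound at 10 μM; performed by a contract lab (Cerep).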

The target in data set [15] is T4, Serine/threonine-protein kinase pim-3. Kind of data set: Inhibition of full length recombinant human N-terminal GST-tagged PIM3 (1 to 326 end residues) expressed in baculovirus infected sf21 cells at 200 nM using S6K2 peptide as substrate by electrophoretic mobility shift assay relative to control. The gist of the method:
as §1

The nature of data set [16]: Stability in mouse liver microsomes assessed as parent compound remaining at 1 uM after 1 hr. The note with it: read-out: Stability. The format is ADME, microsome. The method in brief:
(§2)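 Compound at 1 μM incubated with liver microsomes (0.3 mg/mL protein) at 37 °C for 1 h; value is percent of parent remaining. Performed by a contract lab (Cerep).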
(Microsomes from liver hold many membrane-bound enzymes, among them those of drug oxidation.)

A short description of data set [17]: Stability in human liver microsomes assessed as parent compound remaining at 1 uM after 1 hr. Type of data set: ADME, microsome. The following applies: read-out: Stability. The gist of the method:
as §2

For data set [18], the target named is T1, Serine/threonine-protein kinase pim-1. The data set is described as follows: Inhibition of full length recombinant human N-terminal His-tagged PIM1 (1 to 313 end residues) expressed in baculovirus infected sf21 cells at 200 nM using S6K2 peptide as substrate by electrophoretic mobility shift assay relative to control. The method in brief: as §1
The nature of data set [19]: Permeability in human Caco2 cells at 10 uM. The note with it: Caco-2, read-out: permeability. Type of data set: ADME, cell-based. The method in brief:
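Caco-2 monolayer permeability measured with compound at 10 μM, reported in units of 10–6 cm/s; performed by a contract lab (Cerep).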

≈ marks a conversion by molar mass, not a printed value.

In the case of `CCCc1ccc2c(/C=C3\Oc4c(ccc(OC)c4CN4CCNCC4)C3=O)c[nH]c2n1`, the IC50 (as a rule, the concentration that inhibits the measured activity by half) in [1] was 4.5 nM.

`CCc1ccc2c(/C=C3\Oc4c(ccc(OC)c4CN4CCNCC4)C3=O)c[nH]c2n1`: the IC50 in data set [1] came to 1.1 nM; in data set [2], 290 nM. In addition, the inhibition (in general, the change of the read-out against control, counted positive when it falls) was found to be 50% in data set [3]; 23% in data set [4]; 90% in [5]; 77% in data set [6]; 10% in data set [7].

As for `O=C1/C(=C/c2c[nH]c3nc(Cl)ccc23)Oc2c1ccc(O)c2CN1CCNCC1`, the IC50 is 1.4 nM in data set [1]; greater than 10000 nM in data set [8]; 140 nM in [2]; 200 nM in [9]; 1.3 nM in [10]; 0.88 nM in data set [12]. The inhibition was 63% in data set [11]; 58% in [4]; greater than 99% in data set [15]; 30% in data set [5]; 57% in data set [6]; 99% in data set [18]. For the same compound, the concentration in solution in data set [13] (solubility) came to 130 µM (≈ 53.4 µg/mL). The compound further showed an inhibition at 10 µM in data set [14] of 30%. Besides, the remaining at 1 h, 1 µM in data set [16] came out at 63%; in data set [17], 82%. Also, the Papp at 10 µM in data set [19] was found to be 1.7 ×10⁻⁶ cm/s.

On to `COc1ccc2c(c1CN1CCNCC1)O/C(=C\c1c[nH]c3nc(Cl)ccc13)C2=O`, for which the IC50 was 0.41 nM in data set [1], 140 nM in data set [2], 0.49 nM in data set [10] and 0.4 nM in [12]. Besides, the inhibition was 61% in data set [11]; 41% in data set [4]; greater than 99% in data set [15]; 62% in [5]; 80% in data set [6]; 99% in [18]. Besides, the solubility – broadly, how much of the substance goes into solution per volume – in [13] came to 21 µM (≈ 8.92 µg/mL). Also, in data set [14], the inhibition at 10 µM was found to be 22%. Further, the results for the remaining at 1 h, 1 µM in [16] and in [17] were 58% and 82%, respectively. In [19], the Papp at 10 µM came to 0.31 ×10⁻⁶ cm/s.

With `N[C@@H]1CCCN(c2c(/C=C3\SC(=O)NC3=O)cccc2-c2ccccc2)C1`, the half-inhibitory concentration (IC50) in [8] is greater than 10000 nM; in data set [9], 12 nM.

Regarding `COc1ccc2c(c1CN1CCNCC1)O/C(=C\c1c[nH]c3nc(C)ccc13)C2=O`, the results for the IC50 in data set [1] and in data set [2] were 0.64 nM and 300 nM, respectively. For the same compound, the inhibition in [3] worked out at 50%; in data set [4], 25%; in data set [6], 91%; in data set [7] it was 10%. Moreover, the solubility in [13] amounted to 130 µM (≈ 52.6 µg/mL). The compound also showed an inhibition at 10 µM in [14] of 14%. The remaining at 1 h, 1 µM in [16] was found to be 69%; in data set [17], 74%. Moreover, the Papp at 10 µM in data set [19] amounted to 0.13 ×10⁻⁶ cm/s.

On to `COc1ccc2c(c1CN1CCNCC1)O/C(=C\c1c[nH]c3ncccc13)C2=O`, for which the IC50 in data set [1] was determined as 0.84 nM; in [2] it was 390 nM. Also, the inhibition in data set [3] was greater than 75%; in data set [15] it was greater than 50%; in [18] it was greater than 50%; in data set [7], greater than 75%. Further, the solubility in data set [13] was no less than 200 µM. The compound also registered an inhibition at 10 µM in data set [14] of 19%. The remaining at 1 h, 1 µM in [16] is 72%; in data set [17] it was 90%. Besides, the Papp at 10 µM in data set [19] is 2.1 ×10⁻⁶ cm/s.

Turning to `CCc1ccc2c(/C=C3\Oc4c(ccc(O)c4CN4CCNCC4)C3=O)c[nH]c2n1`, the 50% inhibitory concentration (IC50) in data set [1] came to 16 nM.

In the case of `CN1CCC(CNc2ccc3ncc(-c4cccc(OC(F)(F)F)c4)n3n2)CC1` [SGI-1776], the IC50 was 1700 nM in data set [8] and 600 nM in [9].

For the compound `COc1ccc2c(c1CN1CCNCC1)O/C(=C\c1c[nH]c3nc(-c4ccccc4)ccc13)C2=O`, in data set [1], the IC50 is 16 nM.

Take `CCCCc1ccc2c(/C=C3\Oc4c(ccc(OC)c4CN4CCNCC4)C3=O)c[nH]c2n1`: the IC50 in data set [1] is 2.1 nM.

Consider `COc1ccc2c(c1CN1CCNCC1)O/C(=C\c1c[nH]c3nc(F)ccc13)C2=O`, for which, in [1], the IC50 is 0.28 nM. Moreover, the inhibition in data set [3] stood at 94%; in data set [11] it was 79%; in [5] it was 59%; in data set [6], 97%.

Regarding `Cc1ccc2c(/C=C3\Oc4c(ccc(O)c4CN4CCNCC4)C3=O)c[nH]c2n1`, the figures for the 50% inhibitory concentration (IC50) in data set [1] and in [2] were 3.8 nM and 510 nM, respectively.

In the case of `O=C1/C(=C/c2c[nH]c3nc(F)ccc23)Oc2c1ccc(O)c2CN1CCNCC1`, the half-maximal inhibitory concentration (IC50) in data set [1] came to 1.8 nM.

Consider `COc1ccc2c(c1CN1CCNCC1)O/C(=C\c1n[nH]c3ccccc13)C2=O`, for which the remaining at 1 h, 1 µM in data set [16] came to 83%; in data set [17], 68%. Besides, the Papp at 10 µM in [19] is 0.89 ×10⁻⁶ cm/s.

On to `O=C1/C(=C/c2c[nH]c3ncccc23)Oc2c1ccc(O)c2CN1CCNCC1`, for which the half-maximal inhibitory concentration (IC50) is 2 nM in data set [1] and 420 nM in [2].
